Reference: publication PMC4258470 (Journal of molecular biology, 2014)

Assays:
[1] = test system: TAZ2 domain of CBP; test: In vitro GB1 pulldown, TAZ2; assay type: binding, mouse; conditions: H6GB1 alone as negative control; legend refers to TAZ1 and TAZ2
[2] = test system: N-terminal region of p300, encompassing the TAZ1 (or CH1) domain; conditions: buffer containing 2.5 mM EDTA; cited from earlier work
[3] = test system: pRb acetylation in MEF cells; test: In-cell pRb acetylation assay, MEF cells; assay type: cell-based, mouse; conditions: for pRb acetylation, MEF cells before Cre treatment: floxed CBP/p300 MEF, prior to Cre
Procedure, shortened: (§1)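 Primary mouse embryonic fibroblasts homozygous for floxed CBP and p300 alleles, grown in DMEM with 10% calf serum, stably transduced with LXSN-E7 retrovirus and selected in 600 μg/ml G418. Lysed in NETN with inhibitors. pRb immunoprecipitated from 0.8–1.0 mg extract, 7–8% SDS-PAGE, PVDF blots probed with anti-pRb or anti-acetyl-lysine, ECL.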

[4] = test system: p130; conditions: in vitro; cited from earlier work
[5] = test system: pRb in BJ cells; test: pRb level by Western blot, BJ cells; assay type: cell-based, human; conditions: retroviral transduction, vs control vector (BP); lysates and IP
Procedure, shortened: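 Human BJ fibroblasts (DMEM, 10% calf serum) retrovirally transduced with LXSN control vector or E7 and G418-selected (600 μg/ml). Sonicated in NETN buffer with phosphatase, deacetylase and protease inhibitors. Both lysates and anti-pRb immunoprecipitates (0.8–1.0 mg extract) resolved on 7–8% SDS-PAGE and Western blotted with anti-pRb, ECL detection.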

[6] = test system: p53 transcriptional activity; conditions: in cells; cited from earlier work
[7] = test system: cellular transformation; conditions: epithelial cells, E7 alone; cited from earlier work
[8] = test system: pRb acetylation in BJ cells; test: In-cell pRb acetylation assay; assay type: cell-based, human; conditions: retroviral transduction, vs control vector (BP)
Procedure, shortened: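 Human BJ foreskin fibroblasts (DMEM, 10% calf serum) stably transduced with LXSN control vector or E7 retrovirus and selected in 600 μg/ml G418. Lysed by sonication in NETN containing butyrate, TSA, phosphatase and protease inhibitors. Anti-pRb IP from 0.8–1.0 mg extract, SDS-PAGE, blots probed for acetyl-lysine and pRb, ECL. Background-corrected AcK/pRb band ratio normalised to vector, mean of two independent experiments.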

[9] = test system: pRb in MEF cells; test: pRb level by Western blot, MEF cells; assay type: cell-based, mouse; conditions: floxed CBP/p300 MEF, prior to Cre
Procedure, shortened: as §1

[10] = target: p300 TAZ1 domain; conditions: read-out: affinity measured by sedimentation equilibrium for p300 TAZ1; 4°C; cited from earlier work
[11] = test system: HPV E2 transcriptional activity; conditions: cited from earlier work
[12] = target: pocket domain of pRb; conditions: read-out: Kd for pRb; pRb pocket domain (pRb-AB); cited from earlier work
[13] = target: T1, TAZ2 domain of CBP (residues 1764–1855) (Mus musculus, UniProt P45481); test: Fluorescence anisotropy, competition with ppE7; assay type: binding; conditions: phosphorylated vs non-phosphorylated (Table 1)
T1 sequence (P45481 1764-1855): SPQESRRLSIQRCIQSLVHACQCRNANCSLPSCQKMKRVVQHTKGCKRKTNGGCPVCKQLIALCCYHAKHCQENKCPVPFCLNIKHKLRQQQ

[14] = test system: TAZ2 domain of CBP with pRb-AB; test: 1H-15N HSQC NMR of 15N-TAZ2 with E7; assay type: binding, mouse; conditions: 15N-TAZ2:E7:pRb-AB 1:0.25:1; NMR buffer pH 6.8
[15] = target: T1, TAZ2 domain of CBP (residues 1764–1855); test: 1H-15N HSQC NMR titration of 15N-TAZ2; assay type: binding; conditions: TAZ2 vs TAZ1 of CBP; fluorescence and NMR

STAT1(710-750): STAT1 residues 710-750, positive control (SEVHPSRLQTTDNLLPMSPEEFDEVSRIVGSVEFDSMMNTV)
pulldown signal vs H6GB1 background [1]: bind significantly above the background signal

p53(13-61): p53 residues 13-61, positive control
pulldown signal vs H6GB1 background [1]: bind significantly above the background signal

E7(1-98): full length high-risk HPV16 E7 (residues 1-98), homodimer
interaction with p300 regions in GST pulldown [2]: interacts most strongly with the N-terminal region of p300, encompassing the TAZ1 (or CH1) domain | E7-induced pRb acetylation, MEF cells lacking CBP/p300 ([3]; Cre-treated MEF cells, listed as full-length HPV16 E7): acetylation levels were substantially decreased in CBP/p300^−/− cells | pRb acetylation, MEF cells before Cre treatment ([3]; listed as E7): increased levels of pRb acetylation | pRb acetylation, MEF cells before Cre treatment ([3]; listed as full-length HPV16 E7): Enhanced acetylation of pRb | enhancement of p300-mediated acetylation of p130 [4]: enhances p300-mediated acetylation of the retinoblastoma protein family member p130 | pRb level, BJ cells [5]: decreased levels of pRb | inhibition of p53 transcriptional activity [6]: inhibit p53 transcriptional activity in cells | transformation and immortalization [7]: sufficient to transform and immortalize epithelial cells, albeit with lower efficiency | pRb acetylation, BJ cells ([8]; listed as E7): increased levels of acetylation | pRb acetylation, BJ cells ([8]; listed as full-length E7): enhanced | pRb acetylation, BJ cells ([8]; listed as full-length HPV16 E7): Enhanced acetylation of pRb | pRb level, MEF cells before Cre treatment [9]: significantly decreased levels of pRb | Kd [10]: 900 to 3500 nM | repression of HPV E2 transcriptional activity [11]: represses HPV E2 transcriptional activity

pp16-E7(1-51): HPV16 E7(1-51) phosphorylated by casein kinase II (CKII) at serines 31 and 32
Kd [12]: 2 nM

16-E7(1-51): construct containing the disordered CR1 and CR2 domains, residues M1-H51, of HPV16 E7
enhancement of binding to TAZ2 by CKII phosphorylation of Ser31 and Ser32 [13]: 3 -fold | pRb level, BJ cells [5]: comparable to control cells | ternary complex (TAZ2:E7:pRb-AB) formation by NMR [14]: unable to support ternary complex formation | pRb acetylation, BJ cells [8]: comparable to control cells | tighter binding to TAZ2 than to TAZ1 [15]: ~ 1000 -fold
